# From ChEMBL document CHEMBL4257536, “Pharmacophore-based tailoring of biphenyl amide derivatives as selective 5-hydroxytryptamine 2B receptor antagonists” (Medchemcomm, 2018)
# Columns and labels:
# [1] = target: T1, 5-hydroxytryptamine receptor 2B (Homo sapiens, UniProt P41595); assay: Ratio of IC50 for antagonist activity at recombinant human 5-HT2B receptor in presence of human serum albumin to IC50 for antagonist activity at recombinant human 5-HT2B receptor in absence of human serum albumin
# T1 sequence (P41595 whole entry): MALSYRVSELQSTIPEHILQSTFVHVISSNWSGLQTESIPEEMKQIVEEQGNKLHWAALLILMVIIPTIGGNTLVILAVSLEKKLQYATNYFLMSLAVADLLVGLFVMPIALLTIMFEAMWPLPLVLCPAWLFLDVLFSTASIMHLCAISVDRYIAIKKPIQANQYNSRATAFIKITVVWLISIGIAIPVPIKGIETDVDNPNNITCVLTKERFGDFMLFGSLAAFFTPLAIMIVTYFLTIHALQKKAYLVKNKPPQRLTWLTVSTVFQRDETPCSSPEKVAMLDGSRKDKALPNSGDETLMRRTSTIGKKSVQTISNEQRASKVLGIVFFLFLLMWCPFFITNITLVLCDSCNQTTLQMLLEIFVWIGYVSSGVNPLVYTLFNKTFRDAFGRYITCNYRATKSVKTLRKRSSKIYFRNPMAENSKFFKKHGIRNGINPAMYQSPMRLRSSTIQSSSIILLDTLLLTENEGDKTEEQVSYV
# Procedure, shortened: (§1)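 IC50 was measured in the CHO-K1/5-HT2B calcium-flux assay twice, once in buffer alone and once with 4% HSA added. The ratio compares the IC50 with HSA to the IC50 without it. Run in triplicate.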
# [2] = target: T2, 5-hydroxytryptamine receptor 2C (Homo sapiens, UniProt P28335); assay: Displacement of [3H]LSD from human 5HT2C receptor expressed in HEKT cell membranes after 1.5 hrs by liquid scintillation counting method
# T2 sequence (P28335 whole entry): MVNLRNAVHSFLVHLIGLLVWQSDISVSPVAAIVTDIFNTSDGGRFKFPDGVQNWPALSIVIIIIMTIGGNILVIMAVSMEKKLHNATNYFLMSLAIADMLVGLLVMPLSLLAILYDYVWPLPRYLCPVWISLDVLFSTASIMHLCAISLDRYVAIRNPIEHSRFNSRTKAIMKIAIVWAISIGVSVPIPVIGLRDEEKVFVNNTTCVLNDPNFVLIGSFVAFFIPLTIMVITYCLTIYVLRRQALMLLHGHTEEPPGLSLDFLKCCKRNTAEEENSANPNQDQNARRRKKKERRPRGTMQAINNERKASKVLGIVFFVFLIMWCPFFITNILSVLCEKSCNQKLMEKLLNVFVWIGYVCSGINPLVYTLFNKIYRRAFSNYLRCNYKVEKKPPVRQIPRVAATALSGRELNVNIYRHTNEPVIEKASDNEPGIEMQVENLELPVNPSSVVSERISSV
# [3] = Apparent permeability across apical side to basolateral side in human Caco2 cells; format: ADME, cell-based; conditions: Caco-2
# [4] = target: 5-hydroxytryptamine receptor 2A (Homo sapiens, UniProt P28223); assay: Displacement of [3H]ketanserin from human 5HT2A receptor expressed in HEKT cell membranes after 1.5 hrs by liquid scintillation counting method; format: cell-based
# Sequence of 5-hydroxytryptamine receptor 2A (P28223 whole entry): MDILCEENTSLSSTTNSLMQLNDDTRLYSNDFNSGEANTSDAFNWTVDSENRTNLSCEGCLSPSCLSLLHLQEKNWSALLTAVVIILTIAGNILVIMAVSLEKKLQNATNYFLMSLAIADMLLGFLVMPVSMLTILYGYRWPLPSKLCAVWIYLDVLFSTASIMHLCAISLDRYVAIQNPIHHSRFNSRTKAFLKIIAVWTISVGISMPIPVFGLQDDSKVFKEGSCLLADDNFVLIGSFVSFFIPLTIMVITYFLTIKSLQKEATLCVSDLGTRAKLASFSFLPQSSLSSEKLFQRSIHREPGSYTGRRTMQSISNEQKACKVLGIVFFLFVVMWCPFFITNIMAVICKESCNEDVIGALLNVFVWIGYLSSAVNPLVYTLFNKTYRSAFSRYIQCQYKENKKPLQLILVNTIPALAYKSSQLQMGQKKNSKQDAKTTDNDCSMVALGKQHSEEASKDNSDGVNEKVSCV
# [5] = target: T3, 5-hydroxytryptamine receptor 1A (Homo sapiens, UniProt P08908); assay: Displacement of [3H]8-OH-DPAT from human 5HT1A receptor expressed in CHO cell membranes after 1.5 hrs by liquid scintillation counting method
# T3 sequence (P08908 whole entry): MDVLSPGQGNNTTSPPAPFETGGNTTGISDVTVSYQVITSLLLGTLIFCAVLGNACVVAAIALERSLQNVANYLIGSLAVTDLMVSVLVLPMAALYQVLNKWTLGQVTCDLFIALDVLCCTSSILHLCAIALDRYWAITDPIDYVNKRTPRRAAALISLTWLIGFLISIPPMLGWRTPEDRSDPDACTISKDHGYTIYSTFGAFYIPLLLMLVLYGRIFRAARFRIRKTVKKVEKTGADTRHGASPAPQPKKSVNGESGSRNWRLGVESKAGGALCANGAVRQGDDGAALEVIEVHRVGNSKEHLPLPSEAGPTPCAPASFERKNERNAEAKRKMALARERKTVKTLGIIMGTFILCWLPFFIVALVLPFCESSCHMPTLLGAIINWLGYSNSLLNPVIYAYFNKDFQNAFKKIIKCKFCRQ
# Procedure, shortened: (§2)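 Ki determination by radioligand displacement in triplicate. Reference radioligands: [3H]5-HT for 5-HT1E, [3H]8-OH-DPAT for 5-HT1A, [3H]GR127543 for 5-HT1B, [3H]LY278584 for 5-HT3.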
# [6] = target: 5-hydroxytryptamine receptor 1B (Homo sapiens, UniProt P28222); assay: Displacement of [3H]GR127543 from human 5HT1B receptor expressed in HEK cell membranes after 1.5 hrs by liquid scintillation counting method; procedure, shortened: as §2
# Sequence of 5-hydroxytryptamine receptor 1B (P28222 whole entry): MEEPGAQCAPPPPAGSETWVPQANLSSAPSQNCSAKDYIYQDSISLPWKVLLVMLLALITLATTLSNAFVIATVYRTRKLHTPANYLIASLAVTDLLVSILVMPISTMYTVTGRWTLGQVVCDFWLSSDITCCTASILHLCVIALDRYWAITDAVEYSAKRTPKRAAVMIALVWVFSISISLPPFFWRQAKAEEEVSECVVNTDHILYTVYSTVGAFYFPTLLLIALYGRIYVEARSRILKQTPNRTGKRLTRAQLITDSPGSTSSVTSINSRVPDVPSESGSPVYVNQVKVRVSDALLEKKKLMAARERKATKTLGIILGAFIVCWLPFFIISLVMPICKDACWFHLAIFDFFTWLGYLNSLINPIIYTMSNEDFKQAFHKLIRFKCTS
# [7] = target: T4, 5-hydroxytryptamine receptor 3A (Homo sapiens, UniProt P46098); assay: Displacement of [3H]LY278584 from human 5HT3 receptor expressed in HEKT cell membranes after 1.5 hrs by liquid scintillation counting method
# T4 sequence (P46098 whole entry): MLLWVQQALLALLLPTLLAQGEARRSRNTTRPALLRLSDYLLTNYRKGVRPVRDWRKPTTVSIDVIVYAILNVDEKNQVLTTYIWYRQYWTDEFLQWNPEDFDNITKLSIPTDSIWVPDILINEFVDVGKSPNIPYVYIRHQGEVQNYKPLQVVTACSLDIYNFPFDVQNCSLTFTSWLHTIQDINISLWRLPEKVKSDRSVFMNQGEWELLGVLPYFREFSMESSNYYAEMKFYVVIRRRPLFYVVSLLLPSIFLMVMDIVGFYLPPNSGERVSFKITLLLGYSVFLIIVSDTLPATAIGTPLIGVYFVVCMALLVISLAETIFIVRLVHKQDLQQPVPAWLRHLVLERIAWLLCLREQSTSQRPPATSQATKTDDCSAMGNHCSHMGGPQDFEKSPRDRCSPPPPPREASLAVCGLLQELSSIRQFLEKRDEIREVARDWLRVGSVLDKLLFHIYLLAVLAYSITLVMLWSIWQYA
# [8] = Metabolic stability in human plasma assessed as compound remaining measured after 120 mins; format: ADME, cell-free; conditions: read-out: Stability
# [9] = Half life of compound in fasted state simulated gastric fluid at pH 1.6; format: ADME
# [10] = target: T1, 5-hydroxytryptamine receptor 2B; assay: (§3) Antagonist activity at recombinant human 5-HT2B receptor expressed in CHOK1 cells assessed as inhibition of serotonin-induced calcium flux preincubated for 60 mins at 37 degC followed by incubation at room temperature for 15 mins and subsequent addition of serotonin and measured for 100 secs by fluorescence assay; format: functional, cell-based
# Procedure, shortened: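 5-HT2B antagonist IC50 came from a dose-response curve in a calcium-flux assay in the CHO-K1/5-HT2B cell line. Run in triplicate.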
# [11] = Half life in rat liver microsomes; format: ADME, microsome
# [12] = Apparent permeability across basolateral side to apical side in human Caco2 cells; format: ADME, cell-based; conditions: Caco-2
# [13] = target: T1, 5-hydroxytryptamine receptor 2B; assay: Displacement of [3H]LSD from human 5HT2B receptor expressed in HEK cells membranes after 1.5 hrs by liquid scintillation counting method; format: cell membranes
# [14] = target: T1, 5-hydroxytryptamine receptor 2B; assay: as §3, with “secs in presence of human serum albumin” for “secs”; format: functional, cell-based; procedure, shortened: as §1
# [15] = Half life of compound in fasted state simulated intestinal fluid at pH 6.5; format: ADME
# [16] = target: T1, 5-hydroxytryptamine receptor 2B; assay: as §3, with “flux at 1 to 10 uM” for “flux”, “assay relative to control” for “assay”; format: functional, cell-based
# Procedure, shortened: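 Calcium-flux functional assay in CHO-K1 cells stably expressing 5-HT2B. Compounds were screened at 10 μM and 1 μM, and the value is % inhibition of 5-HT2B activity. Run in triplicate.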
# [17] = target: 5-hydroxytryptamine receptor 1E (Homo sapiens, UniProt P28566); assay: Displacement of [3H]5-HT from human 5HT1E receptor expressed in HEKT cell membranes after 1.5 hrs by liquid scintillation counting method; procedure, shortened: as §2
# Sequence of 5-hydroxytryptamine receptor 1E (P28566 whole entry): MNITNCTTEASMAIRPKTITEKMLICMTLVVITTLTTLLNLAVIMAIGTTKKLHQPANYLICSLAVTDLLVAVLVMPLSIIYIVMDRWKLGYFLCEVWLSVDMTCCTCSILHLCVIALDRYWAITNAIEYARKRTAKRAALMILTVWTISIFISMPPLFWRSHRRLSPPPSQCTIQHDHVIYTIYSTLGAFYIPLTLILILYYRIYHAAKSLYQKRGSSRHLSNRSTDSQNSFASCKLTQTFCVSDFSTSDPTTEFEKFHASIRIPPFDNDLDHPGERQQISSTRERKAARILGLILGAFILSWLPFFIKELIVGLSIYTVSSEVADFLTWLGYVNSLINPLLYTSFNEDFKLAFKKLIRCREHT
# HepG2 = assay: Cytotoxicity against human HepG2 cells by MTT assay; format: cell-based
# Homo sapiens = organism: Homo sapiens; assay: Selectivity ratio of Ki for human 5HT1B receptor to Ki for human 5HT2B receptor
# Procedure, shortened: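 Ki values from radioligand displacement run in triplicate, using [3H]GR127543 for 5-HT1B and [3H]LSD for 5-HT2B. The ratio compares the 5-HT1B Ki to the 5-HT2B Ki.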
SMILES,Ratio IC50 [1],Ki [2] [nM],Ki [4] [nM],Ki [5] [nM],Ki [6] [nM],Ki [7] [nM],Ki [13] [nM],Ki [17] [nM],further results
CC(C)c1cc(-c2ccc(F)c3ccccc23)nc(N)n1,27,,,,,,,,
Cc1cc2c(cc1Cl)N(C(=O)Nc1ccnc3ccccc13)CC2,50,,,,,,,,
O=C(NCCc1c[nH]c2ccccc12)C1CCN(C(=O)c2ccccc2)CC1,,749,5690,5400,7600,> 10000,79.3,> 10000,
O=C(NCc1ccccc1)C1CCN(C(=O)c2ccc(-c3ccccc3)cc2)CC1,,986,6790,9390,8590,> 10000,569,> 10000,Ratio Ki (Homo sapiens): 15

# Second part, led by results:
Ratio IC50 [1],Ki [2] [nM],Ki [4] [nM],Ki [5] [nM],Ki [6] [nM],Ki [7] [nM],Ki [13] [nM],Ki [17] [nM],SMILES,further results
,1.9,,,,,,,Cc1nc2sccn2c(=O)c1CCN1CCC(=C(c2ccc(F)cc2)c2ccc(F)cc2)CC1 [RITANSERIN],
,473,2460,603,3410,> 10000,4.5,> 10000,O=C(NCCc1c[nH]c2ccccc12)C1CCN(C(=O)c2ccc(-c3ccccc3)cc2)CC1,Papp A→B [3]: 16.3 ×10⁻⁶ cm/s; remaining at 2 h [8]: 97.4%; half-life [9]: 4.32 h; IC50 [10]: 14.1 nM; half-life [11]: 2.98 h; Papp B→A [12]: 32.8 ×10⁻⁶ cm/s; IC50 [14]: 18.7 nM; half-life [15]: > 8.33 h; inhibition [16]: > 95%; IC50 (HepG2): > 50000 nM
500,,,,,,,,O=C(c1ccc(-c2ccccc2)cc1)N1CCC(c2nc3ccccc3[nH]2)CC1,
